Reference: ChEMBL document CHEMBL1128513, “(Aryloxy)methylsilane derivatives as new cholesterol biosynthesis inhibitors: synthesis and hypocholesterolemic activity of a new class of squalene epoxidase inhibitors” (J Med Chem, 1995)

What was measured:
[1] = In vitro ability to inhibit cholesterol biosynthesis in HepG2 cells in culture from [14C]mevalonate.; format: functional, cell-based
In short: (§1)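 Hep-G2 cells grown in DMEM with 10% fetal calf serum to subconfluence, then 48 h in DMEM plus 2% Ultroser G. Pretreated 1 h with compound or vehicle (DMSO 0.1%), then [14C]mevalonate (1 μCi/mL) for 4 h. Cells lysed in KOH and saponified in ethanolic KOH at 75 °C for 1 h. Nonsaponifiable lipids separated by TLC. IC50 derived from % [14C]cholesterol versus control cells.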

[2] = In vitro ability to inhibit cholesterol biosynthesis in HepG2 cells in culture from [14C]acetate; format: functional, cell-based
[3] = In vivo ability to inhibit cholesterol biosynthesis from [14C]acetate after a single oral administration in female rats.; format: functional; settings: Rattus norvegicus
In short: (§2)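 Female SD rats (60–80 g) kept 11 days on a reversed light cycle with free access to food and water. Single oral dose at 9:00 a.m., suspended in water with 2% DMSO and 5% Tween 80 (1 mL/100 g). [14C]acetate given i.p. at 80 μCi/kg 1 h later. Liver taken after a further 1 h, saponified, and [14C]cholesterol analysed by TLC against controls. Mean ED50 from at least two experiments.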

[4] = system: HepG2; assay: In vitro ability to inhibit cholesterol biosynthesis in HepG2 cells in culture from [14C]acetate.; format: functional, cell-based; settings: Homo sapiens
[5] = system: Rattus norvegicus; assay: In vivo ability to inhibit cholesterol biosynthesis from [14C]acetate after a single oral administration in female rats; format: functional; in short: as §2
[6] = system: HepG2; assay: In vitro ability to inhibit cholesterol biosynthesis in HepG2 cells in culture from [14C]mevalonate; format: functional, cell-based; settings: Homo sapiens; in short: as §1

| SMILES | IC50 [1] [nM] | ED50 [3] [mg/kg] | further results |
| --- | --- | --- | --- |
| CCN(C/C=C/C#CC(C)(C)C)Cc1cccc(OC[Si](C)(C)c2ccccc2C#N)c1 | 80 | 7 | IC50 [2]: 80 nM |
| CCN(CC#CC#CC(C)(C)OC)Cc1cccc(OC[Si](C)(C)c2ccccc2C)c1 | 290 | 1.8 | IC50 [4]: 120 nM |
| CCN(C/C=C/C#CC(C)(C)C)Cc1cccc(OC[Si](C)(C)c2cccc(C)c2)c1 | > 10000 | – | – |
| CCN(C/C=C/C#CC(C)(C)C)Cc1cccc(OC[Si](C)(C)c2ccc(S)cc2)c1 | 10000 | – | – |
| CCN(C/C=C/C#CC(C)(C)C)Cc1cccc(OC[Si](C)(C)Cc2ccccc2)c1 | > 10000 | > 40 | – |
| CCN(C/C=C/C#CC(C)(C)C)Cc1cccc(OC[Si](C)(C)c2ccccc2C)c1 | 120 | 3.8 | IC50 [4]: 150 nM |
| CCN(C/C=C/C#CC(C)(C)C)Cc1cccc(OC[Si](C)(C)c2ccc(C(N)=O)cc2)c1 | 1000 | – | – |
| CCN(C/C=C/C#CC(C)(C)C)Cc1cccc(OC[Si](C)(C)c2ccc(SC)cc2)c1 | > 10000 | – | – |
| CCN(C/C=C/C#CC(C)(C)C)Cc1cccc(OC[Si](C)(C)c2ccc(C)cc2)c1 | 5000 | – | – |
| CCN(C/C=C/C#CC(C)(C)C)Cc1cccc(OC[Si](C)(C)c2ccccc2OC)c1 | 5000 | > 40 | – |
| CCN(C/C=C/C#CC(C)(C)C)Cc1cccc(OCc2cc(-c3ccsc3)cs2)c1 | – | – | ED50 [5]: 2.5 mg/kg; IC50 [6]: 20 nM |
| CCN(C/C=C/C#CC(C)(C)C)Cc1cccc(OC[Si](C)(C)c2ccc(Cl)cc2)c1 | > 10000 | > 40 | – |
| CCN(CC#CC#CC(C)(C)C)Cc1cccc(OC[Si](C)(C)c2ccccc2C)c1 | 780 | 5 | – |
| CCN(C/C=C/C#CC(C)(C)C)Cc1cccc(OC[Si](C)(C)c2ccccc2C(F)(F)F)c1 | 1480 | 20 | – |
| CCN(C/C=C/C#CC(C)(C)C)Cc1cccc(OC[Si](C)(C)c2ccc(Br)cc2)c1 | > 10000 | > 40 | – |
| CCN(C/C=C/C#CC(C)(C)C)Cc1cccc(OC[Si](C)(C)c2ccccc2)c1 | 500 | 20 | IC50 [2]: 800 nM |
| CC[C@H](C)C(=O)O[C@H]1C[C@H](O)C=C2C=C[C@H](C)[C@H](CC[C@@H](O)C[C@@H](O)CC(=O)O)[C@H]21 [PRAVASTATIN] | – | – | ED50 [5]: 0.9 mg/kg; IC50 [2]: 430 nM; IC50 [6]: […] |

Now from value to compound, other results behind:

| IC50 [1] [nM] | SMILES | ED50 [3] [mg/kg] | further results |
| --- | --- | --- | --- |
| 1320 | C=Cc1ccc([Si](C)(C)COc2cccc(CN(CC)C/C=C/C#CC(C)(C)C)c2)cc1 | > 40 | – |
| > 10000 | CCN(C/C=C/C#CC(C)(C)C)Cc1cccc(OC[Si](C)(C)CCc2ccccc2)c1 | – | – |
| > 10000 | CCN(C/C=C/C#CC(C)(C)C)Cc1cccc(OC[Si](C)(C)c2ccc(OC)cc2)c1 | – | – |
| 60 | CCN(C/C=C/C#CC(C)(C)C)Cc1cccc(OC[Si](C)(C)c2ccc(C#N)cc2)c1 | > 40 | IC50 [4]: 70 nM |
| 140 | CCN(C/C=C/C#CC(C)(C)C)Cc1cccc(OC[Si](C)(C)c2ccc(C=O)cc2)c1 | 20 | IC50 [2]: 150 nM |
| 5000 | CCN(C/C=C/C#CC(C)(C)C)Cc1cccc(OC[Si](C)(C)c2ccc(F)cc2)c1 | > 40 | – |
